Assay results published in article PMC5089614 (British Journal of Clinical Pharmacology, 2016).
Like-named read-outs stand apart in the source and are kept apart here.

Tests used:
[1] = Single-dose plasma pharmacokinetics of oral ixazomib by hepatic function group; format: in vivo, human; settings: for AUC(0-t) / Tmax: human, plasma; for AUC(0-t): oral; for Tmax: po; for Dose-normalized AUC 0–last (total) / Unbound AUC 0-last / Unbound dose-normalized AUC 0–last / C max (total) / Dose-normalized C max (total) / Unbound C max / Unbound dose-normalized C max: geometric mean (%CV)
Outline: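 Solid tumour patients took a single oral dose on day 1. Moderate impairment was total bilirubin >1.5–3 × ULN and severe >3 × ULN. Plasma was sampled predose and 0.5–336 h post-dose and assayed by validated reverse-phase LC/MS/MS. Parameters were noncompartmental. Dose-normalized values were log-transformed, with ratios and 90% CI versus normal from a mixed-effects ANOVA, group fixed.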

plasma proteins = format: in vitro ADME, human
Outline: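 Each patient's predose plasma was spiked with test compound at 70 or 280 ng ml−1 and run in triplicate by rapid equilibrium dialysis. Dialysis was 3 h at 37 °C against isotonic sodium phosphate buffer (120 mM, pH 7.5) across an 8000-Da cut-off membrane. Donor plasma and receiver buffer were each mixed 50:50 with the opposite matrix and quantified by LC/MS/MS.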

[2] = moderate impairment vs. normal function
[3] = moderate impairment, 2.3 mg, n = 10
[4] = moderate impairment, 2.3 mg, n = 13
[5] = moderate/severe hepatic impairment combined
[6] = moderate/severe impairment combined vs. normal function
[7] = severe impairment vs. normal function
[8] = severe impairment, 1.5 mg, n = 11
[9] = severe impairment, 1.5 mg, n = 18

SMILES: CC(C)C[C@H](NC(=O)CNC(=O)c1cc(Cl)ccc1Cl)B(O)O [ixazomib]
- AUC(0-t) ([1]; 1.5 mg): 489 ng·h/mL
- AUC(0-t) ([1]; 2.3 mg): 846 ng·h/mL
- AUC(0-t) ([1]; 4 mg): 1160 ng·h/mL
- Tmax [1]: 0.95 to 1.5 h
- Tmax ([1]; 1.5 mg): 1.21 h
- Tmax ([1]; 2.3 mg): 1.5 h
- Tmax ([1]; 4 mg): 0.95 h
- unbound dose-normalized C max, percent higher than normal hepatic function ([1]; moderate hepatic impairment): 27%
- Geometric least squares mean ratio (90% CI), total dose-normalized AUC 0–last [1, 2]: 1.27 (0.77, 2.11)
- Geometric least squares mean ratio (90% CI), total dose-normalized C max [1, 2]: 1.21 (0.74, 2.00)
- Geometric least squares mean ratio (90% CI), unbound dose-normalized AUC 0–last [1, 2]: 1.32 (0.70, 2.50)
- Geometric least squares mean ratio (90% CI), unbound dose-normalized C max [1, 2]: 1.27 (0.74, 2.18)
- Dose-normalized AUC 0–last (total) [1, 3]: 368 (49) h·ng ml^−1 mg^−1
- Unbound AUC 0-last [1, 3]: 7.33 (61) h·ng ml^−1
- Unbound dose-normalized AUC 0–last [1, 3]: 3.19 (61) h·ng ml^−1 mg^−1
- C max (total) [1, 4]: 42.5 (63) ng ml^−1
- Dose-normalized C max (total) [1, 4]: 18.5 (63) ng ml^−1 mg^−1
- Unbound C max [1, 4]: 0.372 (80) ng ml^−1
- Unbound dose-normalized C max [1, 4]: 0.162 (80) ng ml^−1 mg^−1
- total dose-normalized C max, percent higher than normal hepatic function [1, 5]: 17%
- unbound dose-normalized C max, percent higher than normal hepatic function [1, 5]: 24%
- Geometric least squares mean ratio (90% CI), total dose-normalized AUC 0–last [1, 6]: 1.20 (0.79, 1.82)
- Geometric least squares mean ratio (90% CI), total dose-normalized C max [1, 6]: 1.17 (0.77, 1.78)
- Geometric least squares mean ratio (90% CI), unbound dose-normalized AUC 0–last [1, 6]: 1.27 (0.75, 2.16)
- Geometric least squares mean ratio (90% CI), unbound dose-normalized C max [1, 6]: 1.24 (0.79, 1.95)
- C max (total) ([1]; normal function, 4 mg, n = 12): 61.0 (54) ng ml^−1
- Dose-normalized AUC 0–last (total) ([1]; normal function, 4 mg, n = 12): 289 (41) h·ng ml^−1 mg^−1
- Dose-normalized C max (total) ([1]; normal function, 4 mg, n = 12): 15.3 (54) ng ml^−1 mg^−1
- Unbound AUC 0-last ([1]; normal function, 4 mg, n = 12): 9.65 (50) h·ng ml^−1
- Unbound C max ([1]; normal function, 4 mg, n = 12): 0.509 (47) ng ml^−1
- Unbound dose-normalized AUC 0–last ([1]; normal function, 4 mg, n = 12): 2.41 (50) h·ng ml^−1 mg^−1
- Unbound dose-normalized C max ([1]; normal function, 4 mg, n = 12): 0.127 (47) ng ml^−1 mg^−1
- unbound dose-normalized AUC0–last, percent higher than normal hepatic function ([1]; severe hepatic impairment): 23%
- unbound dose-normalized C max, percent higher than normal hepatic function ([1]; severe hepatic impairment): 21%
- Geometric least squares mean ratio (90% CI), total dose-normalized AUC 0–last [1, 7]: 1.13 (0.69, 1.84)
- Geometric least squares mean ratio (90% CI), total dose-normalized C max [1, 7]: 1.14 (0.72, 1.82)
- Geometric least squares mean ratio (90% CI), unbound dose-normalized AUC 0–last [1, 7]: 1.23 (0.66, 2.29)
- Geometric least squares mean ratio (90% CI), unbound dose-normalized C max [1, 7]: 1.21 (0.74, 2.01)
- Unbound AUC 0-last [1, 8]: 4.44 (63) h·ng ml^−1
- Unbound dose-normalized AUC 0–last [1, 8]: 2.96 (63) h·ng ml^−1 mg^−1
- C max (total) [1, 9]: 26.1 (70) ng ml^−1
- Dose-normalized C max (total) [1, 9]: 17.4 (70) ng ml^−1 mg^−1
- Unbound C max [1, 9]: 0.232 (84) ng ml^−1
- Unbound dose-normalized C max [1, 9]: 0.154 (84) ng ml^−1 mg^−1
- bound fraction (mean ± SD) (plasma proteins; moderate hepatic impairment group): 99.1 ± 0.37%
- bound fraction (mean ± SD) (plasma proteins; normal hepatic function group): 99.2 ± 0.34%
- bound fraction (mean ± SD) (plasma proteins; severe hepatic impairment group): 99.0 ± 0.45%
